Shown are actives, neighbours in structure and some others; about 3.5% of the full set was active somewhere.
MrgX1 antag = blocks BAM8-22 activation of human MrgX1 receptor; Q96LB2; 310,000 compounds, 1.3% hits; MRGX1-HEK293 calcium flux, Fluo-4, BAM8-22 antagonism; hits give low values; B-score at 10 µM; AID 588676;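 active = calcium-response B-score plate-corrected more than 3 library SD below zero, starting fluorescence within 5 deviations, no agonist response on first addition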;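 also: peak minus trough fluorescence over baseline after final BAM8-22 challenge near maximal dose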
Target sequence (Q96LB2 whole entry, looked up): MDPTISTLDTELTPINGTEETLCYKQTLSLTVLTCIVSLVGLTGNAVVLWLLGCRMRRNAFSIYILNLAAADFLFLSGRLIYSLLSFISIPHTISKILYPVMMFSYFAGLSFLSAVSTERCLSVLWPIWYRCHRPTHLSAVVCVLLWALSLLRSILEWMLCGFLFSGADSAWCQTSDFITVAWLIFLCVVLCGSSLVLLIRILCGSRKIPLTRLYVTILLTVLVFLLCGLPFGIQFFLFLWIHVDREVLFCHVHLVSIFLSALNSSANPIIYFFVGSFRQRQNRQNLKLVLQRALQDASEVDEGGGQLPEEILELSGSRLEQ
MrgX1 PAM = allosterically activates human MrgX1 receptor signaling | Q96LB2 | MrgX1-HEK293, Fluo-4 calcium flux, FDSS; hits give high values | B-score at 10 µM | 310,000 compounds, 0.63% hits | AID 588675;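 active = plate-corrected calcium response at least 3 library SD above typical, normal starting fluorescence, not activating the receptor alone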;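 also: compound read alongside a low EC10 to EC30 dose of BAM8-22 agonist; peak minus trough fluorescence over baseline measured at the second addition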
MrgX1 agonist = human MrgX1 receptor agonism, primary screen; Q96LB2; MrgX1-HEK293 cells, Fluo-4 calcium fluorescence, agonist mode; hits give high values; B-score at 10 µM; 310,000 compounds, 0.44% hits; AID 588627;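 active = calcium response B-score plate-corrected fluorescence ratio at least 3 library SD, with starting fluorescence B-score inside 5 SD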
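Assay system: stable human MrgX1 HEK293 cell line. Quantity: 15,000 cells per well. Schedule: cells plated overnight, dye loaded 0.5 h 37 °C, 0.5 h room temperature. Detection: Fluo-4 NW calcium-flux fluorescence, kinetic read. Read-out basis: peak-minus-minimum fluorescence over baseline, converted to B scores. Control set: positive and negative control wells on each plate.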
RGS4 pot = potentiators or activators of RGS4; HEK293 M3R/inducible RGS4, carbachol calcium flux Fluo4; hits give low values; AID 463111; B-score at 10 µM; 310,000 compounds, 0.92% hits;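 active = B-score of the integrated calcium signal more than 4 SD below the library mean, with starting fluorescence not abnormally high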;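 also: negative B-score means reduced calcium response which marks RGS4 activation or potentiation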
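Assay system: Inducible-RGS4 HEK293 cells carrying M3 receptor | Schedule: Compound preincubation 20 min at room temperature before agonist | Signal: Kinetic calcium fluorescence imaging with Fluo4-AM dye, 2 µM | Read-out basis: B score from integrated fluorescence ratio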
RGS4 inh = human RGS4 inhibition. B-score at 10 µM. HEK293 M3R/RGS4 inducible, Fluo-4 calcium flux; hits give high values; triggered by carbachol at its EC20. 310,000 compounds, 0.45% hits. P49798;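 active = B-score, a plate-corrected calcium signal, over three deviations above library mean, with baseline fluorescence within five deviations of library mean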;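 also: RGS4 expression induced by doxycycline in cells with stable M3 receptor; B-score is computed from the integrated fluorescence ratio over baseline after carbachol; higher B-score means a larger calcium signal and so more RGS4 inhibition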
Target sequence (P49798 whole entry, looked up): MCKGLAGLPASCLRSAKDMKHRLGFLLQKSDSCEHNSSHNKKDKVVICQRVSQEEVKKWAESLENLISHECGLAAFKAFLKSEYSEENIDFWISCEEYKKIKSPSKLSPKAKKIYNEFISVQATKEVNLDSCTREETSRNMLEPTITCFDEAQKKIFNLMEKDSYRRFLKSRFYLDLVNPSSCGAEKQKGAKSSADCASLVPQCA
MrgX1 antag conf = reconfirmed antagonist of human MrgX1 receptor signaling | remaining BAM8-22 calcium response % of control (hits give low values), % at 10 µM | 2,300 compounds, 19% hits | shares compounds with MrgX1 antag | MrgX1-HEK293, BAM8-22 calcium flux, Fluo-4; hits give low values;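 active = remaining agonist calcium response no higher than 100% minus 3 SD of agonist-only control wells, with starting fluorescence near control levels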;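 also: agonist BAM8-22 given at a near maximal EC90 to ECmax level; peak minus minimum fluorescence divided by baseline after agonist addition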
HEK293 Ca flux = MrgX1 antagonist counter-screen hit in parental HEK293 cells | shares compounds with MrgX1 antag | Fluo-4 calcium fluorescence, FDSS | fluorescence ratio F(max-min)/F0 at 10 µM | 4,000 compounds, 2% hits;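 active = duplicate-averaged calcium fluorescence ratio at least three times the standard deviation of buffer wells, a nonspecific response in parental cells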
HEK293 Ca counter = activity in parental HEK293 cells without MrgX1; shares compounds with MrgX1 antag; parental HEK293 calcium flux, Fluo-4 fluorescence ratio; hits give high values; fluorescence ratio F(max-min)/F0 at 10 µM; 4,000 compounds, 0.4% hits;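 active = calcium fluorescence ratio, averaged over duplicates, at least 3 SD of the buffer-well ratio, meaning a nonspecific response in receptor-free cells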;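 also: untransfected parental HEK293 lacking MrgX1 used as counterscreen for MrgX1 allosteric activators; fluorescence change taken during the second addition on a kinetic imager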
HEK293 Ca cntr2 = activity in parental HEK293 cells lacking MrgX1 receptor | shares compounds with MrgX1 antag | Fluo-4 calcium fluorescence (FDSS); hits give high values | fluorescence ratio F(max-min)/F0 at 10 µM | 4,000 compounds, 8.7% hits;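 active = calcium fluorescence ratio at least three times the spread of buffer wells, meaning a non-specific response in parental cells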
Of the large screens only hits and unclear results are named; the others gave an inactive call (follow-up assays come after a bar, where shown).

COc1cccc(NC(=O)c2ccc3c(O)c(S(=O)(=O)c4ccccc4)c(=O)[nH]c3c2)c1	none
CCOC(=O)Cc1nnc(Nc2cccc(O)c2)c2ccccc12	MrgX1 antag -6.3 | MrgX1 antag conf inactive | HEK293 Ca flux inactive | HEK293 Ca counter inactive | HEK293 Ca cntr2 inactive
CC(=O)N1CCSc2ccc(S(=O)(=O)NCCc3ccc(Cl)cc3)cc21	MrgX1 antag -5 | MrgX1 antag conf inactive | HEK293 Ca flux inactive | HEK293 Ca counter inactive | HEK293 Ca cntr2 inactive
O=C(Cc1c(O)c2ccccc2[nH]c1=O)NC1CCCCCCC1	MrgX1 antag -8.4 | MrgX1 antag conf inactive | HEK293 Ca flux inactive | HEK293 Ca counter inactive | HEK293 Ca cntr2 inactive
CCOC(=O)c1c(C)[nH]c(C(=O)N2CCCC(C(=O)c3cccc(OC)c3)C2)c1C (stereo not given)	none
CCn1c2ccccc2c2cc(CN3CCN(S(=O)(=O)Cc4ccccc4)CC3)ccc21	MrgX1 antag -8.1 | MrgX1 antag conf 80% | HEK293 Ca flux inactive | HEK293 Ca counter inactive | HEK293 Ca cntr2 inactive
CCC(CC)C1=NN2C(=N)/C(=C/c3ccc(OC(=O)c4ccco4)cc3)C(=O)N=C2S1	none
CC(C)(C)c1ccc(C(=O)NNC(=S)NCc2ccco2)cc1	none
O=C(CSc1nc2ccccc2c(=O)n1-c1ccc(F)cc1F)Nc1ccc(N2CCOCC2)cc1	none
Cc1cc2sc3ccccc3c(=O)c2c(C)c1O	none
Cc1sc(NC(=O)c2sc3nc4c(C)cccc4cc3c2N)c(C#N)c1C	MrgX1 antag -6.2 | MrgX1 antag conf 60% | HEK293 Ca flux inactive | HEK293 Ca counter inactive | HEK293 Ca cntr2 inactive
O=C(CN(c1ccccn1)S(=O)(=O)c1ccc(F)cc1)Nc1ccccc1	MrgX1 antag -6 | MrgX1 antag conf inactive | HEK293 Ca flux inactive | HEK293 Ca counter inactive | HEK293 Ca cntr2 inactive
O=C(COc1ccc(CO)cc1Cl)Nc1ccc(F)cc1	MrgX1 antag -6.6 | MrgX1 antag conf 85% | HEK293 Ca flux inactive | HEK293 Ca counter inactive | HEK293 Ca cntr2 inactive
CS(=O)(=O)N(Cc1ccc(C(=O)N2CCc3ccccc3C2)cc1)c1ccccc1	MrgX1 antag -7.53 | MrgX1 antag conf inactive | HEK293 Ca flux inactive | HEK293 Ca counter inactive | HEK293 Ca cntr2 inactive
C=CCn1c(SCc2cccc(C#N)c2)nnc1-c1ccccc1O	MrgX1 antag -4.6 | MrgX1 antag conf inactive | HEK293 Ca flux inactive | HEK293 Ca counter inactive | HEK293 Ca cntr2 inactive
O=C(NC1CCCCCCC1)c1ccc(Br)o1	MrgX1 antag -4.7 | MrgX1 antag conf inactive | HEK293 Ca flux inactive | HEK293 Ca counter inactive | HEK293 Ca cntr2 inactive
N#CC1=C(N)Oc2cc3c(cc2C1c1ccc(Cl)cc1)OCO3 (stereo not given)	MrgX1 antag -7.92 | MrgX1 antag conf inactive | HEK293 Ca flux inactive | HEK293 Ca counter inactive | HEK293 Ca cntr2 inactive
COc1ccc(-n2nc3c(c2NC(=O)CCCl)CSC3)cc1	none
S=C(NCc1ccc(Cl)cc1Cl)NC1CCCCC1	MrgX1 antag -4.6 | MrgX1 antag conf 60% | HEK293 Ca flux inactive | HEK293 Ca counter inactive | HEK293 Ca cntr2 inactive
COC(=O)c1ccc(Nc2ncnc3c2cnn3-c2cccc(C)c2)cc1	MrgX1 antag -4.8 | MrgX1 antag conf inactive | HEK293 Ca flux inactive | HEK293 Ca counter inactive | HEK293 Ca cntr2 inactive
CC(=O)COc1cc(C)cc2oc(=O)cc(-c3ccccc3)c12	none
COc1ccc(NC(=O)CSc2nnc(CN3CCOCC3)n2C)cc1Cl	MrgX1 antag -7.05 | MrgX1 antag conf inactive | HEK293 Ca flux inactive | HEK293 Ca counter inactive | HEK293 Ca cntr2 inactive
CC(C)(C)N=C1NC(=NC(C)(C)C)c2ccccc21	MrgX1 antag -5 | MrgX1 antag conf inactive | HEK293 Ca flux inactive | HEK293 Ca counter inactive | HEK293 Ca cntr2 51
Cc1ccc(C)c(C(=O)COC(=O)c2ccccc2N2C(=O)C3C4CCC(C4)C3C2=O)c1 (stereo not given)	MrgX1 antag -6 | MrgX1 antag conf inactive | HEK293 Ca flux inactive | HEK293 Ca counter inactive | HEK293 Ca cntr2 inactive
COc1ccccc1CNC(=O)COc1cc2c(c3oc(=O)cc(C)c13)CCC(C)(C)O2	MrgX1 antag -7.58 | MrgX1 antag conf 62.3% | HEK293 Ca flux inactive | HEK293 Ca counter inactive | HEK293 Ca cntr2 inactive
CCOc1cc(/C=C2\C(=O)N(c3ccc(C(N)=O)cc3)N=C2C)ccc1OC(=O)c1cccs1	none
Cc1ccc(N2C(=O)C(Cl)=C(N3CCOCC3)C2=O)c(C)c1	none
Cc1cc(OCCCN2CCCC2)ccc1Cl	none
Cc1cc(=O)[nH]c(SCCOc2ccc(OC(C)C)cc2)n1	MrgX1 antag -6.72 | MrgX1 antag conf inactive | HEK293 Ca flux inactive | HEK293 Ca counter inactive | HEK293 Ca cntr2 inactive
Cc1onc(-c2ccccc2)c1CNC(=O)Nc1cccc(Cl)c1	MrgX1 antag -6.6 | MrgX1 antag conf 82% | HEK293 Ca flux inactive | HEK293 Ca counter inactive | HEK293 Ca cntr2 inactive
CC(C)CC(OC(=O)c1ccc(Cl)nc1)C(=O)NC1CCCC1 (stereo not given)	none
CCCCCc1n[nH]c2c1CCCC2	none
CCN(CC)S(=O)(=O)c1ccc(NC(=S)Nc2ccc(F)cc2)cc1	none
COc1ccc(-n2c(=S)[nH]c3cc(C(=O)Nc4ccc(C)c(F)c4)ccc3c2=O)c(OC)c1	MrgX1 antag -5 | MrgX1 antag conf inactive | HEK293 Ca flux inactive | HEK293 Ca counter inactive | HEK293 Ca cntr2 inactive
OC(CC#CCN1CCCC1)(c1ccccc1)c1ccccc1	none
CCOc1ccc(N2CC(C(=O)N3CCN(c4ccccn4)CC3)CC2=O)cc1 (stereo not given)	MrgX1 antag -6.7 | MrgX1 antag conf inactive | HEK293 Ca flux inactive | HEK293 Ca counter inactive | HEK293 Ca cntr2 inactive
Clc1ccccc1C1Nc2cccc3cccc(c23)N1	none
O=C(O)CCSc1ccccn1	none
O=C(CCl)Nc1cc(-c2ccccc2)nn1-c1ccccc1	MrgX1 antag -5.3 | MrgX1 antag conf inactive | HEK293 Ca flux inactive | HEK293 Ca counter inactive | HEK293 Ca cntr2 57
CCCN=C1N/C(=C\c2ccco2)C(=O)N1c1ccccc1	none
CCOC(=O)c1c(-c2ccccc2)csc1NC(=O)CSc1nnc(C)s1	none

Screening data from PubChem.
